Measurements reported in ChEMBL document CHEMBL4680100, “Revisiting the SAR of the Antischistosomal Aryl Hydantoin (Ro 13-3978)” (J Med Chem, 2016).
pIC50: −log10 of the molar value. ≈ marks a conversion by molar mass, not a printed value.

Assays:
[1] = Kinetic solubility of the compound in 0.01 M HCl at pH 2 by nephelometry; assay type: physicochemical; conditions: read-out: Kinetic_solubility
[2] = Intrinsic clearance in mouse liver microsome in presence of NADPH-regenerating system incubated over 60 mins by LC-MS analysis; conditions: microsomes, 1 h
[3] = test system: L6; experiment: Cytotoxicity against rat L6 cells assessed as reduction in cell viability at up to 30 uM; assay type: cell-based
[4] = target: Albumin (Homo sapiens, UniProt P02768); experiment: Protein binding in immobilized human serum albumin by HPLC analysis; assay type: ADME; conditions: isolated protein
Summary of the method: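 Binding estimated from gradient HPLC retention on a human albumin column, correlated against standard compounds of known protein binding.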

[5] = target: T1, Androgen receptor (Homo sapiens, UniProt P10275)
T1 sequence (P10275 whole entry): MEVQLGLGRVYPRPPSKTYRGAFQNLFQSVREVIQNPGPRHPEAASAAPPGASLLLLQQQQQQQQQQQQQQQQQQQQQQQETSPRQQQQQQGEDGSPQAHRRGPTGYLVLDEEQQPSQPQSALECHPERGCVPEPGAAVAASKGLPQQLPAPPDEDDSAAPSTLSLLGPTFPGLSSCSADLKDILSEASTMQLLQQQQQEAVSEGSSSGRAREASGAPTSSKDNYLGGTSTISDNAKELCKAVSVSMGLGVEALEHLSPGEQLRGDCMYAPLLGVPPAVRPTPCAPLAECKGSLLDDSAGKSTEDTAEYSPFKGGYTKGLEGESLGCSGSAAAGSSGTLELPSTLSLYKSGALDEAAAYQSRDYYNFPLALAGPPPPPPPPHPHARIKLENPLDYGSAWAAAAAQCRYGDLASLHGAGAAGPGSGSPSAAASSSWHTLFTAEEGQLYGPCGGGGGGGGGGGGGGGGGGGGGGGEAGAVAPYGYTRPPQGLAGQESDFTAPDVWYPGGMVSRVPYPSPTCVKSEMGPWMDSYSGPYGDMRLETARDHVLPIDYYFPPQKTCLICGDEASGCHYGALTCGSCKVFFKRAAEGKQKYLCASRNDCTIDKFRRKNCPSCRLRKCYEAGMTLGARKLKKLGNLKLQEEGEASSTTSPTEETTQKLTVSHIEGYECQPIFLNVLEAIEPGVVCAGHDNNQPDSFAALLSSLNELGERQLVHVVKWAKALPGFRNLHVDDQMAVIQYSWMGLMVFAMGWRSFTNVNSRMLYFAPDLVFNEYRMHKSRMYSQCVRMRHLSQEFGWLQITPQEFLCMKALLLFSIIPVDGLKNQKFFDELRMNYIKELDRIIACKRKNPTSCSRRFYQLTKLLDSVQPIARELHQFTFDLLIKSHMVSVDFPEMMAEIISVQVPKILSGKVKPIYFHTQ

[6] = Intrinsic clearance in human liver microsome in presence of NADPH-regenerating system incubated over 60 mins by LC-MS analysis; conditions: microsomes, 1 h
[7] = Kinetic solubility of compound at pH 6.5 phosphate buffer by nephelometry; assay type: physicochemical; conditions: read-out: Kinetic_solubility
[8] = test system: Schistosoma mansoni; experiment: Antischistosomal activity against Schistosoma mansoni infected in NMRI mouse assessed as reduction in total worm burden at 100 mg/kg, po administered as single dose starting on day 49 post-infection and measured at 28 days post treatment relative to control; assay type: functional; parameters: scale not given: the % may be the effect or the level left; conditions: time 28 day
Summary of the method: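 S. mansoni-infected NMRI mice treated on day 49 post-infection with a single oral dose, dissolved or suspended in 7% v/v Tween 80, 3% v/v ethanol (10 mL/kg), five mice per group. Sacrificed and dissected 28 d post-treatment; worms counted to give total worm burden reduction versus untreated controls. Kruskal–Wallis test on medians, treatment versus control.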

[9] = Octanol/water partition coefficient, logD of the compound at pH 7.4 by HPLC analysis

Sequence of Albumin (P02768 whole entry): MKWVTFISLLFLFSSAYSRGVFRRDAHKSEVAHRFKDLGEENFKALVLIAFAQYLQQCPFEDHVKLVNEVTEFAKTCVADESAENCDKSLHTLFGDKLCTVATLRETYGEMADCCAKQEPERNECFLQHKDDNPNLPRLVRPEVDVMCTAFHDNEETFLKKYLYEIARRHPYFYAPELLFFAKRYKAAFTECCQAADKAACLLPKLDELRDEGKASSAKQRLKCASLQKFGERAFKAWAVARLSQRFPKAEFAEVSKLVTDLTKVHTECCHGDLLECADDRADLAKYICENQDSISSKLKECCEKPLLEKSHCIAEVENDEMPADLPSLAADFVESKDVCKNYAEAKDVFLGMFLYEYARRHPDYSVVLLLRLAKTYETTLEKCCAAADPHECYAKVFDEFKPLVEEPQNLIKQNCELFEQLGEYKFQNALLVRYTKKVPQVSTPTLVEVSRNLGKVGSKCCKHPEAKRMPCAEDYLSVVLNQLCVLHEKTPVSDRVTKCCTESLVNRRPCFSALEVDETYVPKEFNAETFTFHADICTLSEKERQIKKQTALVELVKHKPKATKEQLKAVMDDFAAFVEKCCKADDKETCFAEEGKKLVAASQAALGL

| Compound | solubility kinetic [1] | CLH [2] | Activity [3] | PPB [4] | pIC50 [5] | CLH [6] | solubility kinetic [7] | Activity [8] | logD [9] |
| --- | --- | --- | --- | --- | --- | --- | --- | --- | --- |
| CC(C)(NC(=O)Nc1ccc(F)c(C(F)(F)F)c1)C(=O)O | 25 µg/mL (≈ 81.1 µM) | < 7 µL/min/mg | Non-Toxic | 94.3% | 5.51 | < 7 µL/min/mg | > 100 µg/mL | 67% | 1.1 |
| CC1(C)C(=O)N(c2ccc(F)c(C(F)(F)F)c2)C(=O)N1CCc1ccccc1 | 12.5 µg/mL (≈ 31.7 µM) | 740 µL/min/mg | Non-Toxic | 96.2% | 5.62 | > 870 µL/min/mg | 25 µg/mL (≈ 63.4 µM) | 54% | 4.6 |
| CC1(C)NC(=O)N(c2ccnc3ccccc23)C1=O | > 100 µg/mL | < 7 µL/min/mg | Non-Toxic | 16.9% | 5.89 | < 7 µL/min/mg | > 100 µg/mL | 17% | 1.2 |
| CC1(C)NC(=O)N(c2cccc(C(F)(F)F)c2)C1=O | > 100 µg/mL | < 7 µL/min/mg | Non-Toxic | 49.3% | 5.22 | < 7 µL/min/mg | > 100 µg/mL | 80% | 2.5 |
| CC1(C)NC(=O)N(c2cccnc2)C1=O | > 100 µg/mL | < 7 µL/min/mg | Non-Toxic | 6.6% | 5.02 | < 7 µL/min/mg | > 100 µg/mL | 38% | 0.2 |
| CC1(C)CC(=O)N(c2ccc(F)c(C(F)(F)F)c2)C1=O | 12.5 µg/mL (≈ 43.2 µM) | 10 µL/min/mg | Non-Toxic | 42.5% | 6.04 | 11 µL/min/mg | 12.5 µg/mL (≈ 43.2 µM) | 42% | 3.4 |
| O=C1C2CCCN2C(=O)N1c1ccc(F)c(C(F)(F)F)c1 (configuration not stated) | 25 µg/mL (≈ 82.7 µM) | 144 µL/min/mg | Non-Toxic | 46% | 5.46 | 30 µL/min/mg | 25 µg/mL (≈ 82.7 µM) | 0% | 3 |
| CC1(C)CN(c2ccc(F)c(C(F)(F)F)c2)C(=O)N1 | 12.5 µg/mL (≈ 45.3 µM) | 30 µL/min/mg | Non-Toxic | 78.3% | 5.09 | < 7 µL/min/mg | 12.5 µg/mL (≈ 45.3 µM) | 59% | 3.2 |
| CC1(C)NC(=O)N(c2ccc(C(F)(F)F)nc2)C1=O | > 100 µg/mL | < 7 µL/min/mg | Non-Toxic | 18.3% | < 5.00 | < 7 µL/min/mg | > 100 µg/mL | 0% | 1.8 |
| CC1(C)C(=O)N(c2ccc(F)c(C(F)(F)F)c2)C(=O)N1CC#N | 25 µg/mL (≈ 75.9 µM) |  | Non-Toxic | 48.2% | 6.54 |  | 25 µg/mL (≈ 75.9 µM) | 91% | 3.4 |
| CC1(C)CNC(=O)N(c2ccc(F)c(C(F)(F)F)c2)C1=O | 12.5 µg/mL (≈ 41.1 µM) | 15 µL/min/mg | Non-Toxic | 21.5% | 5.16 | 9 µL/min/mg | 12.5 µg/mL (≈ 41.1 µM) | 19% | 2.5 |
| CC1(C)NC(=O)N(c2ccc(F)c(C#N)c2)C1=O | > 100 µg/mL | < 7 µL/min/mg | Non-Toxic | 14.6% | 5.43 | < 7 µL/min/mg | > 100 µg/mL | 10% | 1.7 |
| CC1(CO)NC(=O)N(c2ccc(F)c(C(F)(F)F)c2)C1=O (configuration not stated) | 25 µg/mL (≈ 81.6 µM) | < 7 µL/min/mg | Non-Toxic | 34.3% | 5.32 | < 7 µL/min/mg | 25 µg/mL (≈ 81.6 µM) | 0% | 1.9 |
| O=C1CNC(=O)N1c1ccc(F)c(C(F)(F)F)c1 | > 100 µg/mL | 13 µL/min/mg | Non-Toxic | 43.6% | 6.59 | < 7 µL/min/mg | > 100 µg/mL | 0% | 2 |
| CC1(C)CC(=O)N(c2ccc(F)c(C(F)(F)F)c2)C(=O)N1 | 25 µg/mL (≈ 82.2 µM) | < 7 µL/min/mg | Non-Toxic | 15% | < 5.00 | < 7 µL/min/mg | 25 µg/mL (≈ 82.2 µM) | 51% | 2.4 |
| CC1(C)NC(=O)N(c2ccncc2)C1=O | 50 µg/mL (≈ 244 µM) | 11 µL/min/mg | Non-Toxic | 6.7% | 5.42 | < 7 µL/min/mg | > 100 µg/mL | 1.8% |  |
| O=C(C1CCCCC1)N1CC(=O)N2CCc3ccccc3C2C1 (configuration not stated) [PRAZIQUANTEL] | > 100 µg/mL |  |  |  |  |  | > 100 µg/mL | 18% | 3 |
| CC1(C)NC(=O)N(c2ccc([N+](=O)[O-])c(C(F)(F)F)c2)C1=O [NILUTAMIDE] | 50 µg/mL (≈ 158 µM) | < 7 µL/min/mg |  | 70.3% |  | < 7 µL/min/mg | 50 µg/mL (≈ 158 µM) | 31% | 3 |
